Blank lines part the entries; values can stand above or below the molecule they belong to.
Tests used:
Format in all cases: ADME, organism-based, Canis lupus familiaris
Settings in all cases: in vivo; call rule not given here
Canis familiaris [1] = assay: Drug level in iv dosed dog after 5 to 30 mins by gamma-scintillation counting analysis
In short: (§1)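 Carbon-11-labeled hydantoin, 1–59 mCi of final product, dissolved in 1–1.5% aqueous NaOH and given iv to dogs. Distribution imaged serially for up to 2 hr or more with a scintillation camera fitted with a pinhole collimator (1-cm hyperbolic aperture), with whole-body scintiphotos at about 5 and 30 min. Readout is qualitative to semiquantitative; no coincidence imaging.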

Nucleic Acid [2] = assay: Ratio of drug level in iv dosed dog spleen to temporal muscle after 73 mins by gamma-scintillation counting analysis
In short: (§2)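 Dogs were dosed iv with 11C-labeled hydantoin. Tissues and fluids were collected at necropsy 73 or 80 min post-dose and counted at fixed geometry in front of a thallium-activated NaI scintillation detector. Values are cpm/g of tissue divided by cpm/g of temporal muscle.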

[3] = Drug level in iv dosed dog lung after 5 to 30 mins by gamma-scintillation counting analysis; in short: as §1
Nucleic Acid [4] = assay: Ratio of drug level in iv dosed dog washed heart to temporal muscle after 73 mins by gamma-scintillation counting analysis
In short: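 [11C]-labeled hydantoin, from carrier-free [11C]HCN, given intravenously to dogs. Heart washed and taken at necropsy 73 min after dosing, along with temporal muscle. Tissues were counted at fixed geometry before a thallium-activated NaI scintillation detector. Value is cpm/g washed heart divided by cpm/g temporal muscle.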

Nucleic Acid [5] = assay: Ratio of drug level in iv dosed dog mesenteric fat to temporal muscle after 73 mins by gamma-scintillation counting analysis; in short: as §2
Nucleic Acid [6] = assay: Ratio of drug level in iv dosed dog kidney to temporal muscle after 73 mins by gamma-scintillation counting analysis; in short: as §2
Nucleic Acid [7] = assay: Ratio of drug level in iv dosed dog blood to temporal muscle after 73 mins by gamma-scintillation counting analysis; in short: as §2
Nucleic Acid [8] = assay: Ratio of drug level in iv dosed dog bile to temporal muscle after 73 mins by gamma-scintillation counting analysis; in short: as §2
Nucleic Acid [9] = assay: Ratio of drug level in iv dosed dog stomach to temporal muscle after 73 mins by gamma-scintillation counting analysis; in short: as §2
Nucleic Acid [10] = assay: Ratio of drug level in iv dosed dog liver to temporal muscle after 73 mins by gamma-scintillation counting analysis; in short: as §2
Nucleic Acid [11] = assay: Ratio of drug level in iv dosed dog pancreas to temporal muscle after 73 mins by gamma-scintillation counting analysis; in short: as §2
Nucleic Acid [12] = assay: Ratio of drug level in iv dosed dog cerebrospinal fluid to temporal muscle after 73 mins by gamma-scintillation counting analysis; in short: as §2
Nucleic Acid [13] = assay: Ratio of drug level in iv dosed dog lung to temporal muscle after 73 mins by gamma-scintillation counting analysis; in short: as §2
Liver [14] = assay: Drug level in iv dosed dog liver after 5 to 30 mins by gamma-scintillation counting analysis; in short: as §1
Nucleic Acid [15] = assay: Ratio of drug level in iv dosed dog urine to temporal muscle after 73 mins by gamma-scintillation counting analysis; in short: as §2
Nucleic Acid [16] = assay: Ratio of drug level in iv dosed dog brain to temporal muscle after 73 mins by gamma-scintillation counting analysis; in short: as §2
[17] = Drug level in iv dosed dog kidney after 5 to 30 mins by gamma-scintillation counting analysis; in short: as §1
[18] = Drug excretion in iv dosed dog urine after 5 to 30 mins by gamma-scintillation counting analysis; in short: as §1
[19] = Drug level in iv dosed dog kidney by gamma-scintillation counting analysis; in short: as §1
[20] = Drug level in iv dosed dog lung by gamma-scintillation counting analysis; in short: as §1
Liver [21] = assay: Drug level in iv dosed dog liver by gamma-scintillation counting analysis; in short: as §1
Canis familiaris [22] = assay: Drug level in iv dosed dog by gamma-scintillation counting analysis; in short: as §1
[23] = Drug excretion in iv dosed dog urine by gamma-scintillation counting analysis; in short: as §1
[24] = Drug level in iv dosed dog vein by gamma-scintillation counting analysis; in short: as §1
Brain = assay: Drug level in iv dosed dog brain by gamma-scintillation counting analysis; in short: as §1

Compound: O=C1N[11C](=O)C2(CCCCC2)N1
- Drug uptake [19]: Active
- Drug uptake [20]: Active
- Drug uptake (Liver [21]): Active
- Drug uptake (Canis familiaris [22]): Active
- Drug excretion [23]: metabolite_detected
- Drug uptake [24]: Active

Compound: O=C1N[11C](=O)C2(CCCCCC2)N1
- Drug uptake (Brain): Active
- Drug uptake (Liver [21]): Active

Compound: O=C1N[11C](=O)C2(CCCCCCC2)N1
- Drug uptake (Brain): Not Active

Compound: O=C1N[11C](=O)C2(N1)c1ccccc1-c1ccccc12
- Drug uptake (Brain): Not Active

Compound: O=C1N[11C](=O)C2(CCCc3ccccc32)N1 (configuration not stated)
- Drug uptake (Brain): Not Active

Second part, the molecule after the results:

- Drug uptake (Canis familiaris [1]): Active
Compound: CC1(c2ccccc2)NC(=O)N[11C]1=O (configuration not stated)

- Ratio (Nucleic Acid [2]): 1.25
- Drug uptake (Canis familiaris [1]): Active
- Drug uptake [3]: Active
- Ratio (Nucleic Acid [4]): 1
- Ratio (Nucleic Acid [5]): 0.75
- Ratio (Nucleic Acid [6]): 1.25
- Ratio (Nucleic Acid [7]): 1
- Ratio (Nucleic Acid [8]): 1.58
- Ratio (Nucleic Acid [9]): 0.92
- Ratio (Nucleic Acid [10]): 1.33
- Ratio (Nucleic Acid [11]): 1.67
- Ratio (Nucleic Acid [12]): 2.67
- Ratio (Nucleic Acid [13]): 0.75
- Drug uptake (Liver [14]): Active
- Ratio (Nucleic Acid [15]): 0.67
- Ratio (Nucleic Acid [16]): 1.25
Compound: CCC1(c2ccccc2)NC(=O)N[11C]1=O (configuration not stated)

- Drug uptake (Canis familiaris [1]): Active
Compound: CCCC1(c2ccccc2)NC(=O)N[11C]1=O (configuration not stated)

- Drug uptake (Canis familiaris [1]): Active
- Drug uptake [17]: Active
- Drug excretion [18]: metabolite_detected
Compound: O=C(O)CCC1(c2ccccc2)NC(=O)N[11C]1=O (configuration not stated)

Reference: ChEMBL document CHEMBL3272253, “Relationship of molecular structure to in vivo scintigraphic distribution patterns of carbon-11 labeled compounds. 3. (11C)Hydantoins” (J Med Chem, 1976)
